# ChEMBL document CHEMBL1671850, “Discovery of a benzo[e]pyrimido-[5,4-b][1,4]diazepin-6(11H)-one as a Potent and Selective Inhibitor of Big MAP Kinase 1” (ACS Med Chem Lett, 2011)
# Columns and labels:
# [1] = target: Mitogen-activated protein kinase 7 (Homo sapiens, UniProt Q13164); experiment: Inhibition of EGF-induced BMK1 autophosphorylation in human HeLa cells by SDS-PAGE analysis; type: cell-based
# PC-3 = experiment: Antiproliferative activity against human PC3 cells after 72 hrs; type: functional, cell-based; conditions: PC-3, 72 h
# BPH-1 = experiment: Antiproliferative activity against human BPH1 cells after 72 hrs; type: functional, cell-based; conditions: BPH-1, 72 h
# MCF7 = experiment: Antiproliferative activity against human MCF7 cells after 72 hrs; type: functional, cell-based; conditions: MCF7, 72 h
# AU565 = experiment: Antiproliferative activity against human AU565 cells after 72 hrs; type: functional, cell-based; conditions: AU565, 72 h
# SK-N-AS = experiment: Antiproliferative activity against human SK-N-AS cells after 72 hrs; type: functional, cell-based
# NCI-H1299 = experiment: Antiproliferative activity against human NCI-H1299 cells after 72 hrs; type: functional, cell-based; conditions: NCI-H1299, 72 h
# NCI-H522 = experiment: Antiproliferative activity against human NCI-H522 cells after 72 hrs; type: functional, cell-based; conditions: NCI-H522, 72 h
# [2] = AUC (0 to infinity) in mouse at 1 mg/kg, iv; type: ADME, organism-based; set-up: time infinity, dose 1 mg/kg, route intravenous; conditions: plasma
# Summary of the method: (§1)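 Single-dose pharmacokinetics: rats given 1 mg/kg intravenous or 2 mg/kg oral; mice given 1 mg/kg intravenous or 10 mg/kg oral. Plasma concentration profiles yield Tmax, Cmax, AUC0-∞, half-life, plasma clearance, Vss and oral bioavailability.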
# [3] = Half life in mouse at 1 mg/kg, iv; type: ADME, organism-based; set-up: dose 1 mg/kg, route intravenous; conditions: in vivo; summary of the method: as §1
# [4] = Plasma clearance in mouse at 1 mg/kg, iv; type: ADME, organism-based; set-up: dose 1 mg/kg, route intravenous; summary of the method: as §1
# [5] = Volume of distribution at steady state in mouse at 1 mg/kg, iv; type: ADME, organism-based; set-up: dose 1 mg/kg, route intravenous; conditions: in vivo, read-out: Vdss; summary of the method: as §1
# [6] = Tmax in mouse at 10 mg/kg, po; type: ADME, organism-based; set-up: dose 10 mg/kg, route oral; conditions: in vivo; summary of the method: as §1
# [7] = Cmax in mouse at 10 mg/kg, po; type: ADME, organism-based; set-up: dose 10 mg/kg, route oral; conditions: in vivo; summary of the method: as §1
# [8] = AUC (0 to infinity) in mouse at 10 mg/kg, po; type: ADME, organism-based; set-up: time infinity, dose 10 mg/kg, route oral; conditions: plasma; summary of the method: as §1
# [9] = Oral bioavailability in mouse at 10 mg/kg; type: ADME, organism-based; conditions: in vivo; summary of the method: as §1
# [10] = target: Serine/threonine-protein kinase DCLK1 (Homo sapiens, UniProt O15075); experiment: Binding affinity to DCAMKL1 by immobilized ligand displacement assay
# Summary of the method: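 Dissociation constant (Kd) measured in the Ambit KINOMEScan competition binding format, which reads kinase displacement from an immobilized ligand.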
# [11] = target: Serine/threonine-protein kinase DCLK2 (Homo sapiens, UniProt Q8N568); experiment: Binding affinity to DCAMKL2 by immobilized ligand displacement assay
# Sequence of Serine/threonine-protein kinase DCLK2 (Q8N568 whole entry): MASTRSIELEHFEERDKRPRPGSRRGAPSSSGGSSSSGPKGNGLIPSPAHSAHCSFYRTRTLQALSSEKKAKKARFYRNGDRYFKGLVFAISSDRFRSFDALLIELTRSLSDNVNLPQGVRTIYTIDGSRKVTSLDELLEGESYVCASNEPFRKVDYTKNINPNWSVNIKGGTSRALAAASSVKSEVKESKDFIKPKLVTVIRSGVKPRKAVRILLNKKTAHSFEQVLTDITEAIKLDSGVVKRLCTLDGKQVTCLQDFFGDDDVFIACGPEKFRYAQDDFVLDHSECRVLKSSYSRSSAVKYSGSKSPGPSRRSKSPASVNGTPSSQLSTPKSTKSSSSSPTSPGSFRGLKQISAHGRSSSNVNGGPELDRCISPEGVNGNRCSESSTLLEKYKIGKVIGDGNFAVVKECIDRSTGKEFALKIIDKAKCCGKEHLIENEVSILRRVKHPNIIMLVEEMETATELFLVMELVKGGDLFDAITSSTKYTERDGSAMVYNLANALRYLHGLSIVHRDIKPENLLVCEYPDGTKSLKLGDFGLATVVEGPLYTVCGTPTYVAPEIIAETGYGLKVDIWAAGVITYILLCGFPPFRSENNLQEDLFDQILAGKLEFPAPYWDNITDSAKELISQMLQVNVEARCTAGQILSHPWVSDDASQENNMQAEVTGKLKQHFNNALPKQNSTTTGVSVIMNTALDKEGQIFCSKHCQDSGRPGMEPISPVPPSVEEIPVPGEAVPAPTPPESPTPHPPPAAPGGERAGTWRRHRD
# Summary of the method: (§2)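 KINOMEscan-type competition binding: displacement of kinase from an immobilized ligand; Kd values determined for individual kinases.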
# [12] = target: Non-receptor tyrosine-protein kinase TNK1 (Homo sapiens, UniProt Q13470); experiment: Binding affinity to TNK1 by immobilized ligand displacement assay; summary of the method: as §2
# [13] = tested on: Tyrosine-protein kinase ABL1 (Homo sapiens), P00519 [F317I]; experiment: Binding affinity to ABL1 F317I mutant at 10 uM by immobilized ligand displacement assay
# Sequence of Tyrosine-protein kinase ABL1 (Homo sapiens), P00519 [F317I] (P00519 whole entry F317I): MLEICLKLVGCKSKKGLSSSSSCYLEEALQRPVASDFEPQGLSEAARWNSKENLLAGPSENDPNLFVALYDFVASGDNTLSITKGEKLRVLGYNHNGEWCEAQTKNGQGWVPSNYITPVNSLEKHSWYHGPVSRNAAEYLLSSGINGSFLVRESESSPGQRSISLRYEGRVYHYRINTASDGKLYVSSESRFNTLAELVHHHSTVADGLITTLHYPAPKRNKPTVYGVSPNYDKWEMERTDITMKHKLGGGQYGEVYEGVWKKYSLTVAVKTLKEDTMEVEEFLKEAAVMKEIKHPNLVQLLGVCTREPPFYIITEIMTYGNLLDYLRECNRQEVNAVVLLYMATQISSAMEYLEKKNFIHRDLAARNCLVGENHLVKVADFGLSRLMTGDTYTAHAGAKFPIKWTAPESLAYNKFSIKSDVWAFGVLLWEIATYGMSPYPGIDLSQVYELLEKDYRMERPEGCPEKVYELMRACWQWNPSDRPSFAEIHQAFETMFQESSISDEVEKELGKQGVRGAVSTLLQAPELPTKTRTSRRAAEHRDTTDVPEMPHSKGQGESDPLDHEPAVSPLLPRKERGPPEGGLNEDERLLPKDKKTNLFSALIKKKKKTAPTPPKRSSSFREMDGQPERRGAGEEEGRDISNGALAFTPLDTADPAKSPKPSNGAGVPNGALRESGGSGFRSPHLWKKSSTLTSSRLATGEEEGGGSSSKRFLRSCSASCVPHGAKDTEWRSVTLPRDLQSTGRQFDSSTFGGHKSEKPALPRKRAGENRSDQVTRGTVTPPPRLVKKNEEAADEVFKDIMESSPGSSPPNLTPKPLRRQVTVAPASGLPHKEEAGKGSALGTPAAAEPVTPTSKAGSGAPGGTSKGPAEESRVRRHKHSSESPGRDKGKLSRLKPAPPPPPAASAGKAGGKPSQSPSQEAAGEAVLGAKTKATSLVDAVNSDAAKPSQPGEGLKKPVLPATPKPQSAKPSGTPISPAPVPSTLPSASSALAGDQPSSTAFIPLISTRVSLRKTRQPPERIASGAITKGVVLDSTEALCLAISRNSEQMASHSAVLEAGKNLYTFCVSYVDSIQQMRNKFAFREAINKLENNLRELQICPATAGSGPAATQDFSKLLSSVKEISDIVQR
# Summary of the method: (§3)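 Ambit KINOMEScan competition binding panel (402 kinases). Kinase displacement from an immobilized ligand is read relative to a DMSO control. Hits are kinases showing more than […] displacement. The text gives the test concentration as 10 μM.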
# [14] = target: Protein-tyrosine kinase 6 (Homo sapiens) (UniProt Q13882); experiment: Binding affinity to BRK at 10 uM by immobilized ligand displacement assay; summary of the method: as §3
# [15] = target: Macrophage colony-stimulating factor 1 receptor (Homo sapiens) (UniProt P07333); experiment: Binding affinity to c-FMS at 10 uM by immobilized ligand displacement assay; summary of the method: as §3
# Sequence of Macrophage colony-stimulating factor 1 receptor (Homo sapiens) (P07333 whole entry): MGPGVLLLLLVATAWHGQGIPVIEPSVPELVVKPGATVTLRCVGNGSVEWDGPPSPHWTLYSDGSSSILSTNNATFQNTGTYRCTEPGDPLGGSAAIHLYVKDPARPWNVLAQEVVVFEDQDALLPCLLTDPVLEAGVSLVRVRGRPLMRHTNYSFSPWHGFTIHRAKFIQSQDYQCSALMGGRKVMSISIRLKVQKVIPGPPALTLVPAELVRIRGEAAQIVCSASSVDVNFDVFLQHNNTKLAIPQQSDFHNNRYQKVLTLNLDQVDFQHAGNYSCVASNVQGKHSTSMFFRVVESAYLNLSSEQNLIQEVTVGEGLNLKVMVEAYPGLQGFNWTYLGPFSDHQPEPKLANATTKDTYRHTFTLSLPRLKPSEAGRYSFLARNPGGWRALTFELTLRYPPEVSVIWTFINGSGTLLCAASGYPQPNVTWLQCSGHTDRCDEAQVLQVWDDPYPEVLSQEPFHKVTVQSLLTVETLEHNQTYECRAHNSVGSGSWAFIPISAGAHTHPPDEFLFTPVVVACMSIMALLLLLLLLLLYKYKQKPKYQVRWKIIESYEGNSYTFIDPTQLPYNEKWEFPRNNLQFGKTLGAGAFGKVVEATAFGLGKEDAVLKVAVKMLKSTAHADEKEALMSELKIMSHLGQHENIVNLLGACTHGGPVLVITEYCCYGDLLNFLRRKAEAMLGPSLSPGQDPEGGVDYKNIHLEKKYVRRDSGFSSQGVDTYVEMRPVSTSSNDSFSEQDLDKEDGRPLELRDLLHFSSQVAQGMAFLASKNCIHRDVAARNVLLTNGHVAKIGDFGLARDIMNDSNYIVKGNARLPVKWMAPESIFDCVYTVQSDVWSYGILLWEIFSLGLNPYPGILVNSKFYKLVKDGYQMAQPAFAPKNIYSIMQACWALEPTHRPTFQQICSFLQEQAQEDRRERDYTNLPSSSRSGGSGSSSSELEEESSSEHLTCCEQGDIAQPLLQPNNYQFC
# [16] = target: Cyclin-G-associated kinase (Homo sapiens) (UniProt O14976); experiment: Binding affinity to GAK at 10 uM by immobilized ligand displacement assay; summary of the method: as §3
# Sequence of Cyclin-G-associated kinase (Homo sapiens) (O14976 whole entry): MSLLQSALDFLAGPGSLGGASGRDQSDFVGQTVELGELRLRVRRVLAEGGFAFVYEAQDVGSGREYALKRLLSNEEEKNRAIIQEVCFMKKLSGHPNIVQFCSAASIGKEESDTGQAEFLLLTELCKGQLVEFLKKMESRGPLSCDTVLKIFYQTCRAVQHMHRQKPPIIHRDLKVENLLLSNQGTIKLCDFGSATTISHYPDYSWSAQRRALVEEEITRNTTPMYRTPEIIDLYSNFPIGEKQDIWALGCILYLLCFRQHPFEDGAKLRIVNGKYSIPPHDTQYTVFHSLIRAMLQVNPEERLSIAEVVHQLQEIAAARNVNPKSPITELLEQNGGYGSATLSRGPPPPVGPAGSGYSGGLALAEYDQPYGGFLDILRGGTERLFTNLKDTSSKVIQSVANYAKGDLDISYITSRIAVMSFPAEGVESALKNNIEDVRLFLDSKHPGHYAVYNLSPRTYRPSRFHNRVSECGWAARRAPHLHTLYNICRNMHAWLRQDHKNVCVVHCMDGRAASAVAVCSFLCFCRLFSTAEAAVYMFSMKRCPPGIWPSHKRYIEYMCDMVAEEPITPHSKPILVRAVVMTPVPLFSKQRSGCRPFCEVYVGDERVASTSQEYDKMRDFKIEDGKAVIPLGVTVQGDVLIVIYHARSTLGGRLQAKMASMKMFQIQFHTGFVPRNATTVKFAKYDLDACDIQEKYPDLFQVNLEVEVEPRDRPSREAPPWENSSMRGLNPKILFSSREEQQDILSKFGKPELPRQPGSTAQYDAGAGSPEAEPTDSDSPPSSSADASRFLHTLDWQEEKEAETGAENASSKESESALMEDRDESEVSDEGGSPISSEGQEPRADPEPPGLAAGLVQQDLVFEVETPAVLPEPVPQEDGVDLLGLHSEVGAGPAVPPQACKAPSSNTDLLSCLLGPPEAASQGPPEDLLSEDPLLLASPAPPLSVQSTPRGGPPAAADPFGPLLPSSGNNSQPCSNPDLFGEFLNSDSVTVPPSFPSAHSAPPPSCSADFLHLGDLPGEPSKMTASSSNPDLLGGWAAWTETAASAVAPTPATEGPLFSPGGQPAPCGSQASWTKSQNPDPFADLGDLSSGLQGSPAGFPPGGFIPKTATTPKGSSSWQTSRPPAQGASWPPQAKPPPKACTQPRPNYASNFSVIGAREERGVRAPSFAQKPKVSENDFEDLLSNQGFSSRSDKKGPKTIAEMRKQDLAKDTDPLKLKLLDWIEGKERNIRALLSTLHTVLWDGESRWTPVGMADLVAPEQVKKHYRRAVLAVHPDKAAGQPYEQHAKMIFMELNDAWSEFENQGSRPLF
# [17] = tested on: Mast/stem cell growth factor receptor Kit (Homo sapiens), P10721 [L576P]; experiment: Binding affinity to KIT L576P mutant at 10 uM by immobilized ligand displacement assay; summary of the method: as §3
# [18] = target: Myosin light chain kinase family member 4 (Homo sapiens) (UniProt Q86YV6); experiment: Binding affinity to MYLK4 at 10 uM by immobilized ligand displacement assay; summary of the method: as §3
# [19] = Tmax in rat at 1 mg/kg, iv; type: ADME, organism-based; set-up: dose 1 mg/kg, route intravenous; conditions: in vivo; summary of the method: as §1
# [20] = Cmax in rat at 1 mg/kg, iv; type: ADME, organism-based; set-up: dose 1 mg/kg, route intravenous; conditions: in vivo; summary of the method: as §1
# [21] = AUC (0 to infinity) in rat at 1 mg/kg, iv; type: ADME, organism-based; set-up: time infinity, dose 1 mg/kg, route intravenous; conditions: plasma; summary of the method: as §1
# [22] = Half life in rat at 1 mg/kg, iv; type: ADME, organism-based; set-up: dose 1 mg/kg, route intravenous; conditions: in vivo; summary of the method: as §1
# [23] = Plasma clearance in rat at 1 mg/kg, iv; type: ADME, organism-based; set-up: dose 1 mg/kg, route intravenous; summary of the method: as §1
# [24] = Volume of distribution at steady state in rat at 1 mg/kg, iv; type: ADME, organism-based; set-up: dose 1 mg/kg, route intravenous; conditions: in vivo, read-out: Vdss; summary of the method: as §1
# [25] = Tmax in rat at 2 mg/kg, po; type: ADME, organism-based; set-up: dose 2 mg/kg, route oral; conditions: in vivo; summary of the method: as §1
# [26] = Cmax in rat at 2 mg/kg, po; type: ADME, organism-based; set-up: dose 2 mg/kg, route oral; conditions: in vivo; summary of the method: as §1
# [27] = AUC (0 to infinity) in rat at 2 mg/kg, po; type: ADME, organism-based; set-up: time infinity, dose 2 mg/kg, route oral; conditions: plasma; summary of the method: as §1
# Rattus norvegicus = experiment: Half life in rat at 2 mg/kg, po; type: ADME, organism-based; set-up: dose 2 mg/kg, route oral; conditions: in vivo; summary of the method: as §1
# [28] = Plasma clearance in rat at 2 mg/kg, po; type: ADME, organism-based; set-up: dose 2 mg/kg, route oral; summary of the method: as §1
# [29] = Oral bioavailability in rat at 2 mg/kg; type: ADME, organism-based; conditions: in vivo; summary of the method: as §1
# HeLa = experiment: Antitumor activity against human HeLa cells xenografted in mouse assessed as inhibition of tumor growth at 50 mg/kg, ip bid for 28 days; type: functional; conditions: route intraperitoneal
# Summary of the method: (§4)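 HeLa cell xenograft in mice; tumor-bearing animals injected intraperitoneally with 50 mg/kg or vehicle solution twice daily for 28 days; tumor growth compared against vehicle.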
# Mus musculus = experiment: Toxicity in human HeLa cells xenografted mouse assessed as tolerability at 50 mg/kg ip bid for 28 days; type: organism-based; set-up: dose 50 mg/kg, route intraperitoneal; conditions: in vivo; summary of the method: as §4
# Sequence of Mitogen-activated protein kinase 7 (Q13164 whole entry): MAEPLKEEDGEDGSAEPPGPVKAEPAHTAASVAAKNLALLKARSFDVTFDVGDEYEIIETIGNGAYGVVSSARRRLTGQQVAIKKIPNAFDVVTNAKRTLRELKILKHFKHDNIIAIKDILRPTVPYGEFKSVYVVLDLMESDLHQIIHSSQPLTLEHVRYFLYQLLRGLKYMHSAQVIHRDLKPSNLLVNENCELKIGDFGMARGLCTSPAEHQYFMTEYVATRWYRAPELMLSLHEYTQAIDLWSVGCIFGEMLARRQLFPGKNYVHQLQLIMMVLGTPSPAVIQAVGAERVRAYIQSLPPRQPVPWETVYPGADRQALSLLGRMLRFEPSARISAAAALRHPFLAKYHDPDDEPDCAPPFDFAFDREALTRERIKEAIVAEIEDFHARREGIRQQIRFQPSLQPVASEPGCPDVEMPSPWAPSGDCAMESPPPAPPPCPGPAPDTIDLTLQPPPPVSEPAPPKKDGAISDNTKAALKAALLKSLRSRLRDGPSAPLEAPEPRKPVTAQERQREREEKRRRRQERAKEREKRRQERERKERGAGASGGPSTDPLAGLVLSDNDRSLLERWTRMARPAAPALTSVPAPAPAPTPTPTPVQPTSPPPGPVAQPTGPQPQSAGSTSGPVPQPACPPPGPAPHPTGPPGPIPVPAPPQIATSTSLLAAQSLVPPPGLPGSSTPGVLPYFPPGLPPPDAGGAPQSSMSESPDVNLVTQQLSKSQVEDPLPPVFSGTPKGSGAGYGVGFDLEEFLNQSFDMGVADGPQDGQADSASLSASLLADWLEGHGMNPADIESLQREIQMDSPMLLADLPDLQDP
smiles,measurement,setting,value
CN1C(=O)c2ccccc2N(C)c2nc(Nc3ccc(S(N)(=O)=O)cc3)ncc21,IC50,[1],310 nM
COc1cc(C2CCN(C)CC2)ccc1Nc1ncc2c(n1)N(C)c1ccccc1C(=O)N2C,IC50,[1],260 nM
COc1cc(C(=O)N2CCC(N3CCCC3)CC2)ccc1Nc1ncc2c(n1)N(C)c1ccccc1C(=O)N2C,IC50,[1],130 nM
same,EC50,PC-3,3.6 µM
same,EC50,BPH-1,1600 nM
same,EC50,MCF7,> 10 µM
same,EC50,AU565,> 10 µM
same,EC50,SK-N-AS,4.4 µM
same,EC50,NCI-H1299,4.2 µM
same,EC50,NCI-H522,950 nM
same,AUC(0-inf),[2],907 ng·h/mL
same,half-life,[3],157 min
same,clearance,[4],18.4 mL/min/kg
same,Vd,[5],5.36 L/kg
same,Tmax,[6],2 h
same,Cmax,[7],1290 ng/mL
same,AUC(0-inf),[8],7870 ng·h/mL
same,bioavailability,[9],86.6%
COc1cc(N2CCN(C)CC2)ccc1Nc1ncc2c(n1)N(C)c1ccccc1C(=O)N2C,Kd,[10],1.2 nM
same,Kd,[11],10 nM
same,Kd,[12],29 nM
COc1cc(N2CCN(C)CC2)ccc1Nc1ncc2c(n1)N(C1CCCC1)c1ccccc1C(=O)N2C,IC50,[1],200 nM
COc1cc(N2CCOCC2)ccc1Nc1ncc2c(n1)N(C)c1ccccc1C(=O)N2C,IC50,[1],260 nM
COc1cc(N2CCN(C)CC2)ccc1Nc1ncc2c(n1)N(C)c1cc(F)ccc1C(=O)N2C,IC50,[1],1320 nM
COc1cc(N2CCN(C)CC2)ccc1Nc1ncc2c(n1)N(C)c1ccc(C)cc1C(=O)N2C,IC50,[1],3100 nM
COc1cc(C(=O)NCCN(C)C)ccc1Nc1ncc2c(n1)N(C)c1ccccc1C(=O)N2C,IC50,[1],240 nM
COc1cc(C(=O)NC2CCN(C)CC2)ccc1Nc1ncc2c(n1)N(C)c1ccccc1C(=O)N2C,IC50,[1],320 nM
Cc1cc(N2CCN(C)CC2)ccc1Nc1ncc2c(n1)N(C)c1ccccc1C(=O)N2C,IC50,[1],280 nM
CCN1c2ccccc2C(=O)N(C)c2cnc(Nc3ccc(N4CCN(C)CC4)cc3OC)nc21,IC50,[1],200 nM
COc1cc(N2CCNCC2)ccc1Nc1ncc2c(n1)N(C)c1ccccc1C(=O)N2C,IC50,[1],230 nM
COc1cc(N2CCC(O)CC2)ccc1Nc1ncc2c(n1)N(C)c1ccccc1C(=O)N2C,IC50,[1],240 nM
COc1cc(N2CCN(C)CC2)ccc1Nc1ncc2c(n1)N(C)c1cc(Cl)ccc1C(=O)N2C,IC50,[1],11400 nM
COc1cc(N2CCN(C)CC2)ccc1Nc1ncc2c(n1)N(C)c1ccc(Cl)cc1C(=O)N2C,IC50,[1],1240 nM
COc1cc(N2CCN(C)CC2)ccc1Nc1ncc2c(n1)N(C)c1ccccc1C(=O)N2,inhibition,[13],> 90%
same,inhibition,[14],> 90%
same,inhibition,[15],> 90%
same,inhibition,[16],> 90%
same,inhibition,[17],> 90%
same,inhibition,[18],> 90%
COc1cc(N2CCN(C)CC2)ccc1Nc1ncc2c(n1)N(C(C)C)c1ccccc1C(=O)N2C,IC50,[1],230 nM
CCOc1cc(N2CCC(O)CC2)ccc1Nc1ncc2c(n1)N(C)c1ccccc1C(=O)N2C,Tmax,[19],4.8 min
same,Cmax,[20],439 ng/mL
same,AUC(0-inf),[21],658 ng·h/mL
same,half-life,[22],120 min
same,clearance,[23],25.5 mL/min/kg
same,Vd,[24],3.4 L/kg
same,Tmax,[25],30 min
same,Cmax,[26],247 ng/mL
same,AUC(0-inf),[27],903 ng·h/mL
same,t1/2,Rattus norvegicus,3.4 h
same,CL/F,[28],37 mL/min/kg
same,bioavailability,[29],68.6%
same,inhibition in vivo at 50 mg/kg,HeLa,95%
same,Activity,Mus musculus,Non-toxic
